Experimental data published in ChEMBL document CHEMBL1123658, “1-(2-pyridinyl)piperazine derivatives with antianaphylactic, antibronchospastic, and mast cell stabilizing activities” (J Med Chem, 1987).

Legend:
[1] = system: Rattus norvegicus; experiment: Rat PCA Test(50% inhibition of spot areas)in the female albino rats after oral administration in 10% aqueous acacia gum; value ranges from 13-117; type: functional; conditions: read-out: ID50 (the source's name)
Method in brief: (§1)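 Female rats (200-250 g) were passively sensitized by ventral intradermal anti-egg-albumin antiserum. This was raised in rats by intramuscular 1% egg albumin plus ip H. pertussis vaccine, with serum taken at 12 days. After 24 h, groups of 10 were dosed orally with compound or vehicle (10 mL/kg). At 60 min, iv challenge used 0.3% egg albumin with 1% Evans blue. Blued areas were measured after 30 min.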

[2] = system: Rattus norvegicus; experiment: Rat PCA Test(50% inhibition of spot areas)in the female albino rats after (ip) administration in 10% aqueous acacia gum; value ranges from 24-51; type: functional; conditions: read-out: ID50 (the source's name)
Method in brief: (§2)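 Female albino rats (200–250 g) received intradermal ventral injections of rat anti-egg-albumin antiserum; donors were raised with egg albumin im plus H. pertussis ip, and serum was taken at 12 days. 24 h later, compound was given ip in 10% acacia gum (10 mL/kg), 10 rats/group. Challenge 30 min later was iv 0.3% egg albumin plus 1% Evans blue. Blued areas were measured 30 min after challenge.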

[3] = system: Rattus norvegicus; experiment: Inhibition of mast cell degranulation was assessed in female albino rats at a dose of 45 umol/kg iv; type: functional
[4] = system: Cavia porcellus; experiment: Antibronchospatic activity determined by histamine stimulated bronchospasm inhibition in guinea pigs after(i.v.) administration; type: functional, Bronchiole
Method in brief: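 Guinea pigs, Konzett–Rössler preparation. Bronchospasm was induced with histamine. Compound was given iv (1 mL/kg) 1 min before the agonist, dissolved in saline or saline with slight excess HCl or CH3SO3H (pH 3.5–4). Three doses were tested in duplicate, chosen to give 20–90% inhibition. ID75 was read graphically from log dose–response curves.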

[5] = In vivo toxic effect was determined in mouse after oral administration with 10% aqueous acacia gum; value ranges from 2.50-3.50; type: toxicity, organism-based
Method in brief: (§3)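 Female albino mice, 20-30 g. Compound given orally as solution or suspension in 10% aqueous acacia gum, 10 animals per dose. Deaths recorded over 7 days.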

[6] = In vivo toxic effect was determined in mouse after intraperitoneal administration with 10% aqueous acacia gum; value ranges from 1-1.40; type: toxicity, organism-based; conditions: ip
Method in brief: (§4)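 Female albino mice (20-30 g), 10 animals per dose, dosed intraperitoneally with compound in solution or suspension; compounds tested as salts unless noted. Mortality was recorded over 7 days.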

[7] = system: Rattus norvegicus; experiment: Rat PCA Test(50% inhibition of spot areas)in the female albino rats after (ip) administration in 10% aqueous acacia gum; value ranges from 114-198; type: functional; conditions: read-out: ID50 (the source's name); method in brief: as §2
[8] = In vivo toxic effect was determined in mouse after intraperitoneal administration with 10% aqueous acacia gum; value ranges from 0.85-1.18; type: toxicity, organism-based; conditions: ip; method in brief: as §4
[9] = In vivo toxic effect was determined in mouse after oral administration with 10% aqueous acacia gum; value ranges from 0.68-1.24; type: toxicity, organism-based; method in brief: as §3
[10] = system: Rattus norvegicus; experiment: Rat PCA Test(50% inhibition of spot areas)in the female albino rats after (ip) administration in 10% aqueous acacia gum; value ranges from 25-150; type: functional; conditions: read-out: ID50 (the source's name); method in brief: as §2
[11] = In vivo toxic effect was determined in mouse after oral administration with 10% aqueous acacia gum; value ranges from 0.86-1.66; type: toxicity, organism-based; method in brief: as §3
[12] = In vivo toxic effect was determined in mouse after intraperitoneal administration with 10% aqueous acacia gum; value ranges from 0.29-0.60; type: toxicity, organism-based; conditions: ip; method in brief: as §4
[13] = system: Rattus norvegicus; experiment: Rat PCA Test(50% inhibition of spot areas)in the female albino rats after (ip) administration in 10% aqueous acacia gum; type: functional; conditions: read-out: ID50 (the source's name); method in brief: as §2
[14] = In vivo toxic effect was determined in mouse after intraperitoneal administration with 10% aqueous acacia gum; value ranges from 0.43-0.73; type: toxicity, organism-based; conditions: ip; method in brief: as §4
[15] = In vivo toxic effect was determined in mouse after oral administration with 10% aqueous acacia gum; value ranges from 0.84-1.62; type: toxicity, organism-based; method in brief: as §3
[16] = In vivo toxic effect was determined in mouse after intraperitoneal administration with 10% aqueous acacia gum; value ranges from 5.14-9.14; type: toxicity, organism-based; conditions: ip; method in brief: as §4
[17] = In vivo toxic effect was determined in mouse after oral administration with 10% aqueous acacia gum; value ranges from 3.02-4.51; type: toxicity, organism-based; method in brief: as §3
[18] = In vivo toxic effect was determined in mouse after intraperitoneal administration with 10% aqueous acacia gum; value ranges from 1.41-3.07; type: toxicity, organism-based; conditions: ip; method in brief: as §4
[19] = system: Rattus norvegicus; experiment: Rat PCA Test(50% inhibition of spot areas)in the female albino rats after (ip) administration in 10% aqueous acacia gum; value ranges from 328-1350; type: functional; conditions: read-out: ID50 (the source's name); method in brief: as §2
[20] = In vivo toxic effect was determined in mouse after intraperitoneal administration with 10% aqueous acacia gum; value ranges from 3.67-6.20; type: toxicity, organism-based; conditions: ip; method in brief: as §4
[21] = In vivo toxic effect was determined in mouse after intraperitoneal administration with 10% aqueous acacia gum; value ranges from 0.40-1.72; type: toxicity, organism-based; conditions: ip; method in brief: as §4
[22] = In vivo toxic effect was determined in mouse after oral administration with 10% aqueous acacia gum; value ranges from 0.67-1.21; type: toxicity, organism-based; method in brief: as §3
[23] = system: Rattus norvegicus; experiment: Rat PCA Test(50% inhibition of spot areas)in the female albino rats after oral administration in 10% aqueous acacia gum; type: functional; conditions: read-out: ID50 (the source's name); method in brief: as §1
[24] = In vivo toxic effect was determined in mouse after intraperitoneal administration with 10% aqueous acacia gum; value ranges from 1.73-3.04; type: toxicity, organism-based; conditions: ip; method in brief: as §4
[25] = In vivo toxicity in mouse after oral administration with 10% aqueous acacia gum; type: organism-based; method in brief: as §3
[26] = system: Rattus norvegicus; experiment: Rat PCA Test(50% inhibition of spot areas)in the female albino rats after (ip) administration in 10% aqueous acacia gum; value ranges from 57-105; type: functional; conditions: read-out: ID50 (the source's name); method in brief: as §2
[27] = system: Rattus norvegicus; experiment: Inhibition of mast cell degranulation was assessed in female albino rats at a dose of 29 umol/kg iv; type: functional
[28] = system: Rattus norvegicus; experiment: Rat PCA Test(50% inhibition of spot areas)in the female albino rats after (ip) administration in 10% aqueous acacia gum; value ranges from 20-94; type: functional; conditions: read-out: ID50 (the source's name); method in brief: as §2
[29] = system: Mus musculus; experiment: In vivo toxic effect was determined in mouse after intraperitoneal administration with 10% aqueous acacia gum; NA means poorly absorbed; type: toxicity, organism-based; conditions: ip; method in brief: as §4
[30] = system: Rattus norvegicus; experiment: Rat PCA Test(50% inhibition of spot areas)in the female albino rats after (ip) administration in 10% aqueous acacia gum; value ranges from 22-195; type: functional; conditions: read-out: ID50 (the source's name); method in brief: as §2
[31] = In vivo toxic effect was determined in mouse after intraperitoneal administration with 10% aqueous acacia gum; value ranges from 0.72-1.40; type: toxicity, organism-based; conditions: ip; method in brief: as §4
[32] = In vivo toxic effect was determined in mouse after oral administration with 10% aqueous acacia gum; value ranges from 1.35-1.88; type: toxicity, organism-based; method in brief: as §3
[33] = In vivo toxic effect was determined in mouse after intraperitoneal administration with 10% aqueous acacia gum; value ranges from 0.72-1.13; type: toxicity, organism-based; conditions: ip; method in brief: as §4
[34] = system: Rattus norvegicus; experiment: Rat PCA Test(50% inhibition of spot areas)in the female albino rats after (ip) administration in 10% aqueous acacia gum;Value ranges from (81-186); type: functional; conditions: read-out: ID50 (the source's name)
Method in brief: (§5)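 Antiserum came from female rats given 1% egg albumin in 0.9% NaCl intramuscularly plus Haemophilus pertussis vaccine (2 × 10^10 organisms) intraperitoneally, and was collected 12 days later. Recipient rats (200-250 g) got it intradermally at a ventral site. After 24 h, groups of 10 received vehicle or compound ip. At 30 min they were challenged iv with 0.3% egg albumin plus 1% Evans blue. Blued skin areas were measured 30 min later.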

[35] = system: Rattus norvegicus; experiment: Rat PCA Test(50% inhibition of spot areas)in the female albino rats after ip administration in 10% aqueous acacia gum; type: functional; conditions: read-out: ID50 (the source's name); method in brief: as §5
[36] = In vivo toxic effect was determined in mouse after intraperitoneal administration with 10% aqueous acacia gum; value ranges from 0.63-1.05; type: toxicity, organism-based; conditions: ip; method in brief: as §4
[37] = system: Rattus norvegicus; experiment: Inhibition of mast cell degranulation was assessed in female albino rats at a dose of 61 umol/kg iv; type: functional
[38] = In vivo toxic effect was determined in mouse after oral administration with 10% aqueous acacia gum; value ranges from 1.79-2.41; type: toxicity, organism-based; method in brief: as §3
[39] = In vivo toxic effect was determined in mouse after intraperitoneal administration with 10% aqueous acacia gum; value ranges from 0.96-10.62; type: toxicity, organism-based; conditions: ip; method in brief: as §4
[40] = system: Rattus norvegicus; experiment: Rat PCA Test(50% inhibition of spot areas)in the female albino rats after oral administration in 10% aqueous acacia gum; value ranges from 1.7-2.4; type: functional; conditions: read-out: ID50 (the source's name); method in brief: as §1
[41] = In vivo toxic effect was determined in mouse after oral administration with 10% aqueous acacia gum; value ranges from 0.50-0.68; type: toxicity, organism-based
[42] = system: Rattus norvegicus; experiment: Inhibition of mast cell degranulation was assessed in female albino rats at a dose of 2 umol/kg iv; type: functional
[43] = In vivo toxic effect was determined in mouse after intraperitoneal administration with 10% aqueous acacia gum; value ranges from 0.29-0.42; type: toxicity, organism-based; conditions: ip; method in brief: as §4

CC1CN(c2ccccn2)CCN1CCC(=O)Nc1ccc(N)cc1.Cl (centres undefined)
ED50 [1]: 92 µmol/kg | ED50 [2]: 35 µmol/kg | inhibition in vivo at 45 µmol/kg [3]: 14% | ID75 [4]: 0.59 µM/kg | LD50 [5]: 2970 µmol/kg | LD50 [6]: 1190 µmol/kg

Cl.Nc1cccc(NC(=O)CCN2CCN(c3ccccn3)CC2)c1
ED50 [7]: 148 µmol/kg | LD50 [8]: 900 µmol/kg | LD50 [9]: 850 µmol/kg | ID75 [4]: 0.61 µM/kg

CC1CN(c2ccccn2)CCN1CCC(=O)Nc1ccc([N+](=O)[O-])cc1.Cl.Cl (centres undefined)
ED50 [10]: 61 µmol/kg | LD50 [11]: 1200 µmol/kg | LD50 [12]: 420 µmol/kg

Cl.Cl.O=C(CCN1CCN(c2ccccn2)CC1)Nc1cccc(C(F)(F)F)c1
ED50 [13]: > 55 µmol/kg | LD50 [14]: 560 µmol/kg | ID75 [4]: 0.65 µM/kg | LD50 [15]: 1170 µmol/kg

CCOC(=O)CC(C)N1CCN(c2ccccn2)CC1.Cl.Cl (centres undefined)
LD50 [16]: 6850 µmol/kg | ED50 [13]: > 857 µmol/kg | ID75 [4]: 4.14 µM/kg

Cl.Cl.O=C(CCN1CCN(c2ccccn2)CC1)Nc1ccccc1[N+](=O)[O-]
LD50 [17]: 3700 µmol/kg | ED50 [13]: > 230 µmol/kg | LD50 [18]: 2080 µmol/kg | ID75 [4]: 0.58 µM/kg

CCOC(=O)CCN1CCN(c2ccccn2)CC1.Cl.Cl
ED50 [19]: 665 µmol/kg | ID75 [4]: 7.03 µM/kg | LD50 [20]: 5080 µmol/kg

Cl.Cl.O=C(CCN1CCN(c2ccccn2)CC1)Nc1ccc([N+](=O)[O-])cc1
LD50 [21]: 470 µmol/kg | LD50 [22]: 810 µmol/kg | ID75 [4]: 0.94 µM/kg

CC(=O)c1ccccc1NC(=O)CCN1CCN(c2ccccn2)CC1.Cl.Cl
ED50 [23]: > 230 µmol/kg | LD50 [24]: 2300 µmol/kg | LD50 [25]: > 6910 µmol/kg | ED50 [26]: 77 µmol/kg | ID75 [4]: 0.89 µM/kg | inhibition in vivo at 29 µmol/kg [27]: 0%

Br.CC(=O)c1ccc(NC(=O)CCN2CCN(c3ccc(Br)cn3)CC2)cc1
ED50 [23]: > 230 µmol/kg | LD50 [25]: > 7000 µmol/kg | ED50 [28]: 43 µmol/kg | LD50 [29]: Not Active

Cc1ccccc1NC(=O)CCN1CCN(c2ccccn2)CC1
ED50 [30]: 65 µmol/kg | LD50 [31]: 1010 µmol/kg | ED50 [23]: > 96 µmol/kg | LD50 [32]: 1580 µmol/kg | ID75 [4]: 0.47 µM/kg

Cc1cccc(C)c1NC(=O)CN1CCN(c2ccccn2)CC1
LD50 [33]: 900 µmol/kg | ED50 [34]: 123 µmol/kg | ID75 [4]: >24 µM/kg

Cc1c(C)c(C(=O)NCCN2CCN(c3ccccn3)CC2)c(C)c(C)c1N
ED50 [35]: > 236 µmol/kg | LD50 [36]: 710 µmol/kg | ID75 [4]: 8.39 µM/kg

Nc1ccccc1NC(=O)CCN1CCN(c2ccccn2)CC1
inhibition in vivo at 61 µmol/kg [37]: 26% | LD50 [38]: 2080 µmol/kg | LD50 [39]: 3200 µmol/kg

CN1CCC(=C2c3ccccc3CC(=O)c3sccc32)CC1 [KETOTIFEN]
ED50 [40]: 2 µmol/kg | LD50 [41]: 580 µmol/kg | inhibition in vivo at 2 µmol/kg [42]: 22% | LD50 [43]: 350 µmol/kg | ID75 [4]: 0.0015 µM/kg
